Results published in ChEMBL document CHEMBL1671628, “Cell density and cell aging as factors modulating antifungal resistance of Candida albicans biofilms” (2008).

Key:
Format in all cases: functional
[1] = test system: Candida albicans; experiment: Antifungal activity against 10^3 cells/ml Candida albicans ATCC 90028 by NCCLS method
Method in brief: (§1)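 Planktonic broth microdilution per NCCLS (CLSI): inoculum from 24-h SDA cultures adjusted to 0.5 McFarland at 520 nm, diluted in RPMI 1640 to about 0.5 × 10^3 to 2.5 × 10^3 cells/ml. Cells exposed to twofold drug dilutions, incubated 35°C for 48 h, then MIC read. Three separate occasions.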

[2] = test system: Candida albicans; experiment: Antifungal activity against 24 hrs cultures of 10^7 cells/ml Candida albicans ATCC 90028 planktonic cells by XTT reduction method
Method in brief: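 Standard 1 × 10^7 cells/ml suspension in YNB + 100 mM glucose propagated planktonically 24 h alongside age-matched biofilms, then exposed to twofold drug dilutions. Metabolic activity read by XTT–menadione reduction, 3 h dark, 37°C, A490 background-subtracted. MIC50 is the 50% reduction point versus drug-free control.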

[3] = test system: Candida albicans; experiment: Antifungal activity against 48 hrs cultures of 10^7 cells/ml biofilm-derived Candida albicans ATCC 90028 planktonic cells hrs by XTT reduction method
Method in brief: (§2)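 Biofilms grown 24 or 48 h from 1 × 10^7 cells/ml were washed, scraped and transferred into plates of twofold serially diluted drugs. They were incubated 24 or 48 h. MIC was read by XTT reduction (3 h at 37°C in the dark, A490 minus blank) as 50% reduction vs drug-free control.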

[4] = test system: Candida albicans; experiment: Antifungal activity against 10^7 cells/ml wild-type Candida albicans BF-1 planktonic cells by XTT reduction assay
Method in brief: (§3)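 High-density planktonic suspensions (10^7 or 10^8 cells/ml) added to serially double-diluted drugs as in the NCCLS setup, run in parallel in RPMI 1640 + 2% glucose and YNB + 100 mM glucose. Viability read by XTT (1 mg/ml) with menadione (0.4 mM stock, 5:1), 3 h dark at 37°C, A490 minus blank wells. MIC50 = lowest concentration giving 50% reduction versus drug-free control.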

[5] = test system: Candida albicans; experiment: Antifungal activity against 10^5 cells/ml wild-type Candida albicans BF-1 by EUCAST method
Method in brief: (§4)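 EUCAST AFST planktonic broth microdilution: RPMI 1640 plus 2% glucose, inoculum 0.5 × 10^5 to 2.5 × 10^5 cells/ml, twofold drug dilutions. Performed on three different occasions.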

[6] = test system: Candida albicans; experiment: Antifungal activity against 10^8 cells/ml wild-type Candida albicans BF-1 planktonic cells by XTT reduction assay
Method in brief: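 Planktonic suspensions at 1 × 10^8 cells/ml added to twofold serial drug dilutions in 96-well plates (NCCLS format). Run in parallel in RPMI 1640 + 2% glucose and YNB + 100 mM glucose. Readout by XTT reduction: XTT–menadione in PBS, 3 h at 37°C in the dark, A490 minus blank. MIC50 is 50% reduction vs drug-free control.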

[7] = test system: Candida albicans; experiment: Antifungal activity against 24 hrs cultures of 10^7 cells/ml Candida albicans ATCC 90028 biofilms by XTT reduction assay
Method in brief: (§5)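 Washed late-exponential cells at 1 × 10^7 cells/ml in YNB + 100 mM glucose were adhered 1.5 h at 37°C with shaking at 75 rpm, washed, then grown 24 or 48 h at 37°C, 75 rpm. Biofilms were washed and exposed 24 or 48 h at 37°C to twofold dilutions in RPMI + 2% glucose. Read by XTT at A490. MIC50 is 50% reduction vs drug-free control. Three experiments, four replicates.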

[8] = test system: Candida albicans; experiment: Antifungal activity against 24 hrs cultures of 10^7 cells/ml biofilm-derived Candida albicans BF-1 planktonic cells hrs by XTT reduction method; method in brief: as §2
[9] = test system: Candida albicans; experiment: Antifungal activity against 24 hrs cultures of 10^7 cells/ml wild-type Candida albicans BF-1 biofilms by XTT reduction assay; method in brief: as §5
[10] = test system: Candida albicans; experiment: Antifungal activity against 48 hrs cultures of 10^7 cells/ml Candida albicans ATCC 90028 biofilms by XTT reduction method; method in brief: as §5
[11] = test system: Candida albicans; experiment: Antifungal activity against 24 hrs cultures of 10^7 cells/ml biofilm-derived Candida albicans ATCC 90028 planktonic cells hrs by XTT reduction method
Method in brief: (§6)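 Biofilms grown from 1 × 10^7 cells/ml (YNB + 100 mM glucose, 1.5 h adherence, 37°C, 75 rpm) for 24 or 48 h, washed, scraped and moved to wells of serially double-diluted drugs. Incubated with drug 24 or 48 h, then XTT–menadione read at 490 nm. MIC50 = 50% reduction versus drug-free control.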

[12] = test system: Candida albicans; experiment: Antifungal activity against 24 hrs cultures of 10^7 cells/ml Candida albicans ATCC 90028 biofilms by XTT reduction method; method in brief: as §5
[13] = test system: Candida albicans; experiment: Ratio of MIC for 10^8 cells/ml wild-type Candida albicans BF-1 to MIC for 10^7 cells/ml wild-type Candida albicans BF-1 grown as planktonic cells; method in brief: as §3
[14] = test system: Candida albicans; experiment: Antifungal activity against 48 hrs cultures of 10^7 cells/ml Candida albicans ATCC 90028 planktonic cells by XTT reduction method
Method in brief: (§7)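 Age-matched planktonic cultures were grown from the same 1 × 10^7 cells/ml YNB + 100 mM glucose suspension under the biofilm conditions for 24 or 48 h. They were tested against twofold drug dilutions by XTT reduction (3 h at 37°C in the dark, A490 minus blank). MIC50 is 50% reduction vs drug-free control.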

[15] = test system: Candida albicans; experiment: Antifungal activity against 24 hrs cultures of 10^7 cells/ml Candida albicans BF-1 biofilms by XTT reduction method; method in brief: as §5
[16] = test system: Candida albicans; experiment: Antifungal activity against 48 hrs cultures of 10^7 cells/ml biofilm-derived Candida albicans BF-1 planktonic cells hrs by XTT reduction method; method in brief: as §6
[17] = test system: Candida albicans; experiment: Antifungal activity against 48 hrs cultures of 10^7 cells/ml Candida albicans ATCC 90028 biofilms by XTT reduction assay; method in brief: as §5
[18] = test system: Candida albicans; experiment: Antifungal activity against 48 hrs cultures of 10^7 cells/ml wild-type Candida albicans BF-1 biofilms by XTT reduction assay; method in brief: as §5
[19] = test system: Candida albicans; experiment: Antifungal activity against 48 hrs cultures of 10^7 cells/ml Candida albicans BF-1 biofilms by XTT reduction method; method in brief: as §5
[20] = test system: Candida albicans; experiment: Antifungal activity against 24 hrs cultures of 10^7 cells/ml Candida albicans BF-1 planktonic cells by XTT reduction method; method in brief: as §7
[21] = test system: Candida albicans; experiment: Antifungal activity against 10^3 cells/ml wild-type Candida albicans BF-1 by NCCLS method; method in brief: as §1
[22] = test system: Candida albicans; experiment: Antifungal activity against 10^8 cells/ml Candida albicans ATCC 90028 planktonic cells by XTT reduction assay; method in brief: as §3
[23] = test system: Candida albicans; experiment: Antifungal activity against 10^5 cells/ml Candida albicans ATCC 90028 by EUCAST method; method in brief: as §4
[24] = test system: Candida albicans; experiment: Antifungal activity against 48 hrs cultures of 10^7 cells/ml Candida albicans BF-1 planktonic cells by XTT reduction method; method in brief: as §7
[25] = test system: Candida albicans; experiment: Antifungal activity against 10^7 cells/ml Candida albicans ATCC 90028 planktonic cells by XTT reduction assay; method in brief: as §3

## NYSTATIN
[1]
  MIC: 1 µg/mL
[2]
  MIC: 2 µg/mL
[3]
  MIC: 8 µg/mL
[4]
  MIC: 2 µg/mL
[5]
  MIC: 2 µg/mL
[6]
  MIC: 16 µg/mL
[7]
  MIC: 16 µg/mL
[8]
  MIC: 4 µg/mL
[9]
  MIC: 32 µg/mL
[10]
  MIC: 16 µg/mL
[11]
  MIC: 2 µg/mL
[12]
  MIC: 16 µg/mL
[13]
  Ratio: 8
[14]
  MIC: 8 µg/mL
[15]
  MIC: 32 µg/mL
[16]
  MIC: 16 µg/mL
[17]
  MIC: 16 µg/mL
[18]
  MIC: 32 µg/mL
[19]
  MIC: 32 µg/mL
[20]
  MIC: 4 µg/mL
[21]
  MIC: 2 µg/mL
[22]
  MIC: 8 µg/mL
[23]
  MIC: 1 µg/mL
[24]
  MIC: 16 µg/mL
[25]
  MIC: 2 µg/mL
